Measured values as given in ChEMBL document CHEMBL3243941, “Hydrolysis of 3-chloro-3-cephems. Intramolecular nucleophilic attack in cefaclor” (J Med Chem, 1977).
Converted amounts (≈) assume the structure as drawn.

Key:
[1] = Hydrolytic stability of the compound assessed as beta-lactum ring opening rate at pH 10 at 35 degC by UV method; assay type: physicochemical; conditions: buffer
In short: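 Pseudo-first-order rate constants for β-lactam ring opening, measured by UV at pH 10.0 and 35 °C and reported as k_obsd (s−1).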

[2] = system: Klebsiella pneumoniae; experiment: Antibacterial activity against Klebsiella pneumoniae X26 assessed as growth inhibition; assay type: functional
[3] = system: Klebsiella aerogenes; experiment: Antibacterial activity against Enterobacter aerogenes X68 assessed as growth inhibition; assay type: functional
[4] = Antibacterial activity against Salmonella heidelberg X514 assessed as growth inhibition; assay type: functional, Salmonella enterica subsp. enterica serovar Heidelberg; conditions: Salmonella enterica
[5] = system: Shigella sp.; experiment: Antibacterial activity against Shigella sp. N9 assessed as growth inhibition; assay type: functional
[6] = system: Escherichia coli; experiment: Antibacterial activity against Escherichia coli N10 assessed as growth inhibition; assay type: functional

SMILES	k obsd [1] [s⁻¹]	MIC [2] [µg/mL]	MIC [3] [µg/mL]	MIC [4] [µg/mL]	MIC [5] [µg/mL]	MIC [6] [µg/mL]
O=C(Cc1cccs1)N[C@@H]1C(=O)N2C(C(=O)O)=C(Cl)CS[C@H]12	0.000131	0.8 (≈ 2.23 µM)	0.9 (≈ 2.51 µM)	0.9 (≈ 2.51 µM)	17.5 (≈ 48.8 µM)	21.2 (≈ 59.1 µM)
CC1=C(C(=O)O)N2C(=O)[C@@H](NC(=O)Cc3cccs3)[C@H]2SC1	1.07e-05	10 (≈ 29.5 µM)	30 (≈ 88.6 µM)	29 (≈ 85.7 µM)	120 (≈ 355 µM)	116 (≈ 343 µM)
CC(=O)OCC1=C(C(=O)O)N2C(=O)[C@@H](NC(=O)Cc3cccs3)[C@H]2SC1 [CEPHALOTHIN]	9.7e-05	1 (≈ 2.52 µM)	3 (≈ 7.57 µM)	1 (≈ 2.52 µM)	14 (≈ 35.3 µM)	15 (≈ 37.8 µM)

Now from value to compound:

k obsd [1] [s⁻¹]	MIC [2] [µg/mL]	MIC [3] [µg/mL]	MIC [4] [µg/mL]	MIC [5] [µg/mL]	MIC [6] [µg/mL]	SMILES
0.000183	–	–	–	–	–	O=C(COc1ccccc1)N[C@@H]1C(=O)N2C(C(=O)O)=C(Cl)CS[C@H]12
0.000287	–	–	–	–	–	N[C@@H](C(=O)N[C@@H]1C(=O)N2C(C(=O)O)=C(Cl)CS[C@H]12)c1ccccc1 [CEFACLOR ANHYDROUS]
